Assay outcomes from PubChem.
CXCR6 block: inhibitors of human CXCR6 receptor | CHO-K1 PathHunter CXCR6 beta-arrestin, luminescence | inhibition, % at 20 µM | 360,000 tested, 0.36% active | O00574; in the data active means inhibition above about 34%, passing the limit was not always enough;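 further: antagonist mode with CXCL16 agonist at 10 nM final; 0% = 10 nM CXCL16 with DMSO and 100% = unstimulated wells without agonist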
B2AR ag: agonists of human beta-2 adrenergic receptor inducing internalization. P07550. Am2.2-beta2AR cells, FAP receptor internalization, flow cytometry. response, % (test concentration not listed). 340,000 tested, 0.43% active;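 active means response above a set limit, near 3 SD of response in nonfluorescent compounds, cut at about 42% in these data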
CCR6 antagonist: antagonists of human CCR6 receptor | P51684 | CHO-K1 CCR6 PathHunter beta-arrestin, luminescence, CCL20-stimulated | inhibition, % at 20 µM | 340,000 tested, 0.49% active | AID 493098;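 active means compounds whose inhibition of the agonist-driven luminescence signal at 20 µM reaches about 50%, limit read from the data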;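 further: cells stimulated with CCL20 at 14 nM final; plate controls were DMSO with CCL20 for no effect and DMSO without agonist for full effect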
EBI2 block: antagonists of human EBI2 receptor | P32249 | EBI2 beta-arrestin recruitment, luminescence, 7a,25-OHC stimulated | inhibition, % at 5 µM | 360,000 tested, 0.81% active | AID 651636; in the data active means inhibition above about 38%;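 further: enzyme fragment complementation signal reports receptor beta-arrestin coupling in cells; 0% = agonist plus DMSO wells and 100% = wells without agonist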
APJ antagonist: antagonists of human APJ apelin receptor | P35414 | CHO-K1 APJ beta-arrestin complementation, luminescence | inhibition, % at 20 µM | 330,000 tested, 0.32% active | AID 2521;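 active means inhibition above about 40% at 20 µM, limit read from the data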;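 further: cells challenged with 10 nM apelin-13 agonist together with compound; plate controls were apelin-13 plus DMSO wells for no effect and DMSO wells lacking apelin-13 for full effect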
Target sequence (P35414 whole entry, looked up): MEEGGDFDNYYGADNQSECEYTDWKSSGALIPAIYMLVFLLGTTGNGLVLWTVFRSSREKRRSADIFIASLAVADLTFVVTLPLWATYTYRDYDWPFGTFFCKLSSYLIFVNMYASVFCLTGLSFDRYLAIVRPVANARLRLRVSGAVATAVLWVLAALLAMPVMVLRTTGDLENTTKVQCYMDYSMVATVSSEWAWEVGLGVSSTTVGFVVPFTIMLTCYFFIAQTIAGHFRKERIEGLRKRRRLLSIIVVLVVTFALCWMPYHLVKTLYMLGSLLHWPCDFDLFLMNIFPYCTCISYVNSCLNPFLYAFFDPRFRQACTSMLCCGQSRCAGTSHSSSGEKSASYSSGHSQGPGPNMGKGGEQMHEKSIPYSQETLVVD
APJ ag: APJ receptor agonism. P35414. CHO-K1 APJ PathHunter beta-arrestin, luminescence; 0% DMSO wells, 100% apelin. activation, % at 20 µM. 330,000 tested, 0.11% active;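 active means activation more than six SD over the plate average, tested at 20 µM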;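 further: 0% = DMSO alone and 100% = apelin-13 at 10 nM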
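system = engineered CHO-K1 APJ arrestin reporter cells | input = 1000 cells per well | timing = overnight seeding, 90 min compound at 25 °C, 1 h detection | measured by = enzyme-fragment complementation luminescence | read-out = beta-arrestin recruitment to APJ as agonist activity, luminescent signal | control set = negative DMSO alone, positive Apelin-13 at 10 nM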
EBI2 conf: confirmation of human EBI2 receptor antagonists; EBI2 beta-arrestin luminescence, 7a,25-OHC antagonism; 2,400 tested, 29% active; shares compounds with EBI2 block; AID 651997; inhibition, % at 5 µM;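 active means inhibition of at least 50%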
EBI2 agonist: counter-screen for EBI2 antagonists: EBI2 agonist activity; shares compounds with EBI2 block; EBI2-expressing cells, agonist mode, luminescence, 60 min; 0% vehicle, 100% 7α,25-dihydroxycholesterol control; activation, % at 5 µM; 2,400 tested, under 10 active; AID 652000;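 active means activation of at least 50%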
bGal cs: beta-galactosidase inhibition counter-screen; shares compounds with EBI2 block; purified beta-galactosidase, luminescent Galacton Star, 15 min; inhibition, % at 5 µM; 2,400 tested, 1% active; AID 652176;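 active means replicate-average signal at least 3 plate SD below neutral wells, shown as high inhibition, flagging enzyme-inhibiting false positives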;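 further: 0% = DMSO wells with enzyme and 100% = wells lacking enzyme; higher means stronger loss of beta-gal luminescence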
The depositor's hits bear a star; · = no result shown. Compounds with a hit are over-represented: about 1.8% of the library has one in this group of screens.

SMILES	CXCR6 block	B2AR ag	CCR6 antagonist	EBI2 block	APJ antagonist	APJ ag	EBI2 conf	EBI2 agonist	bGal cs
OC[C@@H]1CN(Cc2ccc(Cl)cc2)C[C@H](n2cnc3c(NC4CCC4)ncnc32)O1	4	·	·	44*	·	·	26	0	7
C=C1C(=O)O[C@@H]2[C@H]1CC[C@H](C)[C@]1(O)CCC(=O)[C@@]21C	-6	-2	5	-2	9	-4	·	·	·
O=C(COC(=O)c1cnccn1)NCc1ccccc1Cl	-1	·	·	-7	·	·	·	·	·
CCOc1ccc(Br)cc1S(=O)(=O)Nc1ccc(C(=O)Nc2ccc(C)cc2)cc1	-21	0	1	56*	5	1	18	-1	-10
c1ccc(NCc2nnc3n2CCCCC3)cc1	-10	-3	8	5	10	-5	·	·	·
CCOCCCNS(=O)(=O)c1ccc(NC(=O)C2CC(=O)N(c3ccc(C)cc3)C2)cc1 (configuration not stated)	-4	-14	20	65*	3	-2	39	-2	-12
O=C(CSc1ccc(Br)cc1)N1CCOCC1	1	-7	0	12	4	1	·	·	·
C(=C\c1ccccc1)/CN1CCN(C(c2cccc3ccccc23)c2nnnn2Cc2ccccc2)CC1 (configuration not stated)	12	·	·	64*	·	·	31	1	7
COc1cc(F)c(C2=CC(=O)C[C@H](c3ccc(Cl)cc3)C2)cc1F	10	-10	6	58*	4	-3	44	0	3
CCOc1cc(/C=N/NC(=O)c2nnn(-c3nonc3N)c2C)ccc1OCc1ccc(C)cc1	13	·	·	54*	·	·	51*	-1	10
O=S(=O)(NC1=NCCC1)c1cccc(NC(=S)Nc2ccc(OC(F)F)cc2)c1	1	3	12	48*	14	-8	31	-1	-4
COc1ccc(C(=O)NC(=S)Nc2cc3oc4ccccc4c3cc2OC)cc1	-12	-2	1	48*	0	12	36	0	8
O=C(c1ccc(F)cc1)N1CCN(S(=O)(=O)c2ccc(Br)cc2)CC1	-11	-3	28	6	2	2	·	·	·
O=C(Nc1cccc(/C=C/c2ccccn2)c1)c1ccc(-n2cncn2)c([N+](=O)[O-])c1	-12	31	4	-29	-56	19	·	·	·
COc1ccc(NC(=O)c2ccc(NC(=O)c3cccnc3)cc2)cc1	-5	·	·	15	·	·	·	·	·
COC(=O)c1ccc2[nH]c3c(c2c1)CC(C)CC3 (configuration not stated)	-9	18	-15	50*	14	2	44	-1	-12
COc1ccc2cc(C(=O)N3CCN(c4ccccc4OC)CC3)[nH]c2c1	-13	-2	-10	74*	10	-4	49	2	4
COc1ccc2[nH]c(=O)c(C(c3nnnn3C3CCCC3)N(C)C3CCCCC3)cc2c1 (configuration not stated)	4	5	22	62*	10	-2	38	0	-9
CCc1ccc(C(C)NC(=O)/C=C/c2ccc(Br)cc2)cc1 (configuration not stated)	4	-12	6	61*	-33	1	27	0	-14
CNC(=S)N1N=C(c2ccc(Br)cc2)CC1c1ccc(Br)cc1 (configuration not stated)	1	-2	2	80*	7	0	70*	2	8
C=CCn1c(=O)c2ccc(C(=O)NCc3ccccc3)cc2n(Cc2cccc(Cl)c2)c1=O	12	2	26	55*	-3	-4	45	2	2
O=C(Nc1ccc2c(c1)OCCO2)C(c1ccnc2ccccc12)n1c(=O)c(-c2ccco2)nc2ccccc21 (configuration not stated)	·	·	·	2	·	·	·	·	·
CCCCNC(=O)C1C(c2ccc(C(F)(F)F)cc2)=Nc2ccccc2N1C(=O)c1ccc2nc(C)[nH]c2c1 (configuration not stated)	·	·	·	5	·	·	·	·	·
CCOC(=O)C1(C)CCCN(C(=O)c2ccc(OC)cc2)C1 (configuration not stated)	-2	·	·	5	·	·	·	·	·
CCCCNC(=O)CSc1nnc(-c2cccc(S(=O)(=O)N3CCOCC3)c2)o1	-2	13	1	-1	1	0	·	·	·
SMILES	CXCR6 block	B2AR ag	CCR6 antagonist	EBI2 block	APJ antagonist	APJ ag	EBI2 conf	EBI2 agonist	bGal cs
Cc1cc(C)c2cc(C(=O)N3CCN(c4ncccc4C(F)(F)F)CC3)[nH]c2c1	-6	-2	2	77*	2	-4	46	0	-9
Cc1cc(C)c2cc(C(=O)N3CCC(N4CCCCC4)CC3)[nH]c2c1	7	5	15	46*	-15	-2	25	0	7
COc1ccc([C@H]2CC(=O)C=C(c3cccc(Cl)c3)C2)cc1	-2	-12	17	42	5	-4	·	·	·
Cc1ccc(C(O)c2ncc(-c3cccc(C(F)(F)F)c3)[nH]2)cc1F (configuration not stated)	0	·	·	6	·	·	·	·	·
CCN(CC)S(=O)(=O)c1cccc(C(=O)NC(C(=O)NNC(=O)c2ccccc2F)C(C)C)c1 (configuration not stated)	9	-8	18	3	·	·	·	·	·
CCOC(=O)c1[nH]c2ccc(Cl)cc2c1-c1ccccc1	-4	4	2	26	-4	0	·	·	·
O=C1Nc2cnc(Cl)nc2Nc2ccccc21	6	·	·	1	·	·	·	·	·
COc1ccccc1N1CCN(CC(O)COc2c(OC)cccc2OC)CC1 (configuration not stated)	2	0	-11	-4	-28	4	·	·	·
Cc1ccc2nc(-c3ccccc3Cl)cc(C(=O)Nc3cc(C)on3)c2c1	-2	6	6	60*	1	-2	46	-1	-3
Cc1ccc(N2CCN(c3ccc(C)cc3)C2c2cccnc2)cc1	-10	1	19	68*	-22	3	28	0	-12
c1ccc(-c2cc3nc(NCC4CC4)nc(NCC4CCCCC4)c3s2)cc1	8	·	·	56*	·	·	38	2	5
